Source: ChEMBL document CHEMBL1141480 (Bioorg Med Chem Lett, 2008)
pIC50: −log10 of the molar value. In brackets after ≈: the same amount, converted by molar mass. Values belong to the compound of their own block, whether it stands above or below them.

How the values were obtained:
[1] = target: T1, Cathepsin S (Homo sapiens, UniProt P25774); assay: Inhibition of cathepsin S
In short: (§1)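 Purified human cathepsin enzymes, with assay conditions per an earlier report. Read-out is IC50; standard deviations were typically within 35% of the IC50.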

[2] = target: Cathepsin K (Homo sapiens, UniProt P43235); assay: Inhibition of humanized rabbit cathepsin K
[3] = target: T2, Cathepsin B (Homo sapiens, UniProt P07858); assay: Inhibition of cathepsin B; in short: as §1
[4] = target: T3, Procathepsin L (Homo sapiens, UniProt P07711); assay: Inhibition of cathepsin L; in short: as §1
T3 sequence (P07711 whole entry): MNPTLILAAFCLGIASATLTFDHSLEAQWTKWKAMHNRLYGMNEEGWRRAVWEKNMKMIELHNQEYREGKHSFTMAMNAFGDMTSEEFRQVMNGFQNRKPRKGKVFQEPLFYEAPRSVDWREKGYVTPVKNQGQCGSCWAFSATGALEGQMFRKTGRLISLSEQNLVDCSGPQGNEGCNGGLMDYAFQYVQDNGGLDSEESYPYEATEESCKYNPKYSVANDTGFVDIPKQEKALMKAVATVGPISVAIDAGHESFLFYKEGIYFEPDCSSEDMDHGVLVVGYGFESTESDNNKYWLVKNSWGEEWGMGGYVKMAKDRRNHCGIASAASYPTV

[5] = Clearance in monkey; format: ADME, organism-based, Macaca mulatta; settings: rhesus monkey, in vivo
[6] = Half life in monkey; format: ADME, organism-based, Macaca mulatta; settings: rhesus monkey, in vivo
[7] = test system: Osteoclast; assay: Inhibition of bone resorption in rabbit osteoclast; settings: Oryctolagus cuniculus
[8] = target: T4, Cathepsin K (Oryctolagus cuniculus, UniProt P43236); assay: Inhibition of rabbit cathepsin K
T4 sequence (P43236 whole entry): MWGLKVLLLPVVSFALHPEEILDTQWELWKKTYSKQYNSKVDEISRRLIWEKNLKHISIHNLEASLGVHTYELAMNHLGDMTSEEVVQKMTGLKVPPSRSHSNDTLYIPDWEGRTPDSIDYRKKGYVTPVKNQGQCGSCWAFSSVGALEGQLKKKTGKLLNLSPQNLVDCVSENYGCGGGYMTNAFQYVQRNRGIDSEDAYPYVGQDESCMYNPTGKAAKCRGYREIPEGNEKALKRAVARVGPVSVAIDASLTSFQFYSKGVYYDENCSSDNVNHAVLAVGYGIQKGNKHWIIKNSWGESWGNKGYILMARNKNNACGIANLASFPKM

[9] = test system: Fibroblast; assay: Accumulation of intracellular type I collagen in human dermal fibroblast upto 10 uM; format: functional
In short: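 Primary human dermal fibroblasts were grown in 3-D collagen gel, with inhibitors present for the final 3 days at concentrations up to 10 µM. Cells were freed from the gel with collagenase, fixed and permeabilized. Intracellular type I collagen was stained with an anti-type I collagen mAb plus a FITC-labelled secondary antibody and quantified by flow cytometry.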

[10] = Metabolic stability in dog hepatocyte at 20 uM after 2 hrs assessed as recovery of parent compound; format: ADME, cell-based, Canis lupus familiaris; settings: hepatocytes, read-out: Stability
[11] = Clearance in rhesus monkey at 5 mg/kg, po; format: ADME, organism-based, Macaca mulatta; parameters: dose 5 mg/kg, route oral; settings: in vivo
[12] = Inhibition of antigen presenting mouse B cells; format: functional, cell-based
[13] = Half life in rat at 10 mg/kg, po; format: ADME, organism-based; parameters: dose 10 mg/kg, route oral; settings: in vivo
[14] = target: T5, Cathepsin K (Homo sapiens, UniProt P43235); assay: Inhibition of human cathepsin K
T5 sequence (P43235 whole entry): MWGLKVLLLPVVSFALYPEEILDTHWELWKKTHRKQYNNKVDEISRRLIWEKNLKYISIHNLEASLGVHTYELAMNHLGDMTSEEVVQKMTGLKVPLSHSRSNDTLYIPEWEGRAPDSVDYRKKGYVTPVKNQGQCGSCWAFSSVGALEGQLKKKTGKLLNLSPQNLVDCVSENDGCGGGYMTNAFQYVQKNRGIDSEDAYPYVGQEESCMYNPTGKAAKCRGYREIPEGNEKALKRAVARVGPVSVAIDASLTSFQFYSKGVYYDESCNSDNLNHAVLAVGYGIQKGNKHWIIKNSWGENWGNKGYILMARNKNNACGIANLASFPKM

[15] = Clearance in dog at 5 mg/kg, po; format: ADME, organism-based, Canis lupus familiaris; parameters: dose 5 mg/kg, route oral; settings: in vivo
[16] = target: T6, Pro-cathepsin H (Homo sapiens, UniProt P09668); assay: Inhibition of cathepsin H; in short: as §1
T6 sequence (P09668 whole entry): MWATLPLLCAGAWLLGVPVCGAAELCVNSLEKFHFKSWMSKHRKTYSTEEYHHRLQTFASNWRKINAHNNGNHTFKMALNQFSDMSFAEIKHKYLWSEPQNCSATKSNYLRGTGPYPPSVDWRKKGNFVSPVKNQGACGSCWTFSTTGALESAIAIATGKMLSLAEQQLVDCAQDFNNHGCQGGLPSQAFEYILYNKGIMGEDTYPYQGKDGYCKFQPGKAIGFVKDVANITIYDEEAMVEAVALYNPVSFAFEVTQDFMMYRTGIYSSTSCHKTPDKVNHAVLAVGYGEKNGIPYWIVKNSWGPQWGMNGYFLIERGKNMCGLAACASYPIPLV

[17] = Oral bioavailability in dog at 5 mg/kg; format: ADME, organism-based, Canis lupus familiaris; settings: in vivo
[18] = Half life in dog at 5 mg/kg, po; format: ADME, organism-based, Canis lupus familiaris; parameters: dose 5 mg/kg, route oral; settings: in vivo
[19] = Oral bioavailability in rat at 10 mg/kg; format: ADME, organism-based; settings: in vivo
[20] = test system: Splenocyte; assay: Inhibition of MHC 2 invariant chain iip10 in mouse splenocytes; format: functional, cell-based
[21] = Half life in rhesus monkey at 5 mg/kg, po; format: ADME, organism-based, Macaca mulatta; parameters: dose 5 mg/kg, route oral; settings: in vivo
[22] = target: T2, Cathepsin B; assay: Inhibition of cathepsin B in human HepG2 cells; format: cell-based
In short: (§2)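 Whole-cell enzyme occupancy assays run as previously described: human HepG2 cells for cathepsin B and L, and Ramos cells for cathepsin S. Read-out is IC50.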

[23] = target: T1, Cathepsin S; assay: Inhibition of cathepsin S in human ramos cells; format: cell-based; in short: as §2
[24] = target: T7, Cathepsin F (Homo sapiens, UniProt Q9UBX1); assay: Inhibition of cathepsin F; in short: as §1
T7 sequence (Q9UBX1 whole entry): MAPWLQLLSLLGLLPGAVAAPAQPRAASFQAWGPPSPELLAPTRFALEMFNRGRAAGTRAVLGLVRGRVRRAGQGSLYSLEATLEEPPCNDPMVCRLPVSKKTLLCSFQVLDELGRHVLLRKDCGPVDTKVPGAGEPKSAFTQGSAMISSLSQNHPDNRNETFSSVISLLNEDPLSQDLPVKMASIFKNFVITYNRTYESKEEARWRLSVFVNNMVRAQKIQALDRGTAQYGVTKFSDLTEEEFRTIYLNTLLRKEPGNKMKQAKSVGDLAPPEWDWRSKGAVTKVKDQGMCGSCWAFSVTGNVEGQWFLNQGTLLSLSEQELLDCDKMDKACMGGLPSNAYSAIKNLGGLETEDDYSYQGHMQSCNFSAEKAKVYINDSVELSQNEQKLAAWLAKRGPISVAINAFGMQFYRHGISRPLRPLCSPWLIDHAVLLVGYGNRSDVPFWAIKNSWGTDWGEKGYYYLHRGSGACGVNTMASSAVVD

[25] = target: T3, Procathepsin L; assay: Inhibition of cathepsin L in human HepG2 cells; format: cell-based
[26] = Clearance in rat at 10 mg/kg, po; format: ADME, organism-based; parameters: dose 10 mg/kg, route oral; settings: in vivo
[27] = test system: Rattus norvegicus; assay: Volume of distribution at steady state in rat at 10 mg/kg, po; format: ADME, organism-based; parameters: dose 10 mg/kg, route oral; settings: in vivo
[28] = test system: Rhesus monkey; assay: Volume of distribution at steady state in rhesus monkey at 5 mg/kg, po; format: ADME, organism-based, Macaca mulatta; parameters: dose 5 mg/kg, route oral; settings: in vivo
[29] = Metabolic stability in human hepatocyte at 20 uM after 2 hrs assessed as recovery of parent compound; format: ADME, cell-based; settings: hepatocytes, read-out: Stability
[30] = target: Cathepsin Z (Homo sapiens, UniProt Q9UBR2); assay: Inhibition of cathepsin Z
Sequence of Cathepsin Z (Q9UBR2 whole entry): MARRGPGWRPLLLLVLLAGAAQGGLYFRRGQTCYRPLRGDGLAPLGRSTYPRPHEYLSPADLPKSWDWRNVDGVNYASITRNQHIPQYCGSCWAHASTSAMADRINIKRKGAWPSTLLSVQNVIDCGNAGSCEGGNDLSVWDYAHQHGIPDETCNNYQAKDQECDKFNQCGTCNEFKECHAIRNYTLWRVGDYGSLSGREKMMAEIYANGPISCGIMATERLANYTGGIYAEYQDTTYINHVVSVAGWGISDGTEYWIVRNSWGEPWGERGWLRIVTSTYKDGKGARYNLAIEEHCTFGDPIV

[31] = target: Dipeptidyl peptidase 1 (Homo sapiens, UniProt P53634); assay: Inhibition of cathepsin C; in short: as §1
Sequence of Dipeptidyl peptidase 1 (P53634 25-134 limits assumed): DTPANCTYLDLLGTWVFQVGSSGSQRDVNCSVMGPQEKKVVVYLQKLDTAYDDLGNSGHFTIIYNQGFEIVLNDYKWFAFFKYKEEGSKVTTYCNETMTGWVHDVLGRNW
Sequence of Dipeptidyl peptidase 1 (P53634 231-394 limits assumed): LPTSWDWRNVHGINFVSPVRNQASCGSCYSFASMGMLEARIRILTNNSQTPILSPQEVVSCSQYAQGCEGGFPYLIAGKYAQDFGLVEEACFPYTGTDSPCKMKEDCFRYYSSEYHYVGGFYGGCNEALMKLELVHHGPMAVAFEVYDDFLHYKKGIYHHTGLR
Sequence of Dipeptidyl peptidase 1 (P53634 395-463 limits assumed): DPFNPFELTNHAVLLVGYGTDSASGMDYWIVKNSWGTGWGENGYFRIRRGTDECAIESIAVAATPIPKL

[32] = target: T8, Cathepsin L2 (Homo sapiens, UniProt O60911); assay: Inhibition of cathepsin V; in short: as §1
T8 sequence (O60911 whole entry): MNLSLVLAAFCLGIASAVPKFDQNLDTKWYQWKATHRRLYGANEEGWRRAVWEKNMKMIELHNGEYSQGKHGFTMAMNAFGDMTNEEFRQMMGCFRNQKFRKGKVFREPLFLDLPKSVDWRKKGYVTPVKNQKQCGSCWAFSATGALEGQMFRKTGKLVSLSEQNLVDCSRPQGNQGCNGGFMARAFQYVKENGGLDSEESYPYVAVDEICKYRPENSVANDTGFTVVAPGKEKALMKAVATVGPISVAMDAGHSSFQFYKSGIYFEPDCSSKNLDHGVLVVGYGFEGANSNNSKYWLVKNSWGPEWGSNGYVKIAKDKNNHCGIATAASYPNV

[33] = Oral bioavailability in rhesus monkey at 5 mg/kg; format: ADME, organism-based, Macaca mulatta; settings: in vivo
[34] = Metabolic stability in rhesus monkey hepatocyte at 20 uM after 2 hrs assessed as recovery of parent compound; format: ADME, cell-based, Macaca mulatta; settings: hepatocytes, read-out: Stability
[35] = test system: Canis familiaris; assay: Volume of distribution at steady state in dog at 5 mg/kg, po; format: ADME, organism-based, Canis lupus familiaris; parameters: dose 5 mg/kg, route oral; settings: in vivo

T1 sequence (P25774 whole entry): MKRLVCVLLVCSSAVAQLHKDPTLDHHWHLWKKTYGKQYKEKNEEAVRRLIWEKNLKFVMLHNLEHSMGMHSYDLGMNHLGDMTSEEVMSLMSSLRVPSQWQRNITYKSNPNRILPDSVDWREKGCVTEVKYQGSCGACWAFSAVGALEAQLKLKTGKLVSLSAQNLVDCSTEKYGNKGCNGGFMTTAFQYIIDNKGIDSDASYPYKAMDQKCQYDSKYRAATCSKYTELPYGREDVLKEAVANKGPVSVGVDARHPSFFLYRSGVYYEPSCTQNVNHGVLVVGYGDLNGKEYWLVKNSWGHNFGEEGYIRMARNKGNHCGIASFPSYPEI

Compound: CC(C)C[C@H](N[C@@H](c1ccc(-c2ccc(S(C)(=O)=O)cc2)cc1)C(F)(F)F)C(=O)N[C@@H](C)C#N
pIC50 [1]: 5.65 | pIC50 [2]: 8.92 | pIC50 [3]: < 5.00 | pIC50 [4]: 5.47

Compound: CC(C)C[C@H](N[C@@H](c1ccc(-c2ccc(S(C)(=O)=O)cc2)cc1)C(F)(F)F)C(=O)N[C@@H](C#N)Cc1ccccc1
pIC50 [1]: 5.55 | pIC50 [2]: 8.29 | pIC50 [3]: < 5.00 | pIC50 [4]: 5.53

Compound: CC(C)C[C@H](N[C@@H](c1ccc(-c2ccc(S(C)(=O)=O)cc2)cc1)C(F)(F)F)C(=O)NC(C)(C)C#N
pIC50 [1]: 5.60 | pIC50 [2]: 8.40 | pIC50 [3]: < 5.00 | pIC50 [4]: < 5.00

Compound: CC(C)C[C@H](N[C@@H](c1ccc(-c2ccc(S(C)(=O)=O)cc2)cc1)C(F)(F)F)C(=O)NC(C#N)c1ccccc1 (mixture of isomers)
pIC50 [1]: 6.66 | pIC50 [2]: 9.22 | pIC50 [3]: 5.46 | pIC50 [4]: 6.18

Compound: CCCN1CCN(c2ccc(C(=O)NC3(C(=O)NCC#N)CCCCC3)cc2)CC1 [BALICATIB]
Activity [9]: 3

Compound: CC(C)C[C@H](NC(=O)c1cc2ccccc2o1)C(=O)N[C@H]1CC[C@@H](C)N(S(=O)(=O)c2ccccn2)CC1=O [RELACATIB]
pIC50 [7]: 7.82 | pIC50 [22]: 7.85 | pIC50 [23]: 8.10

The remaining compounds from weak to strong by pIC50 [2], led by results:

pIC50 [1]: 7.42 | pIC50 [2]: 9.22 | pIC50 [3]: 6.02 | pIC50 [4]: 7.17
Compound: CC(C)C[C@H](N[C@@H](c1ccc(-c2ccc(S(C)(=O)=O)cc2)cc1)C(F)(F)F)C(=O)N[C@H](C#N)Cc1ccccc1

clearance [5]: 0.45 L/h/kg | half-life [6]: 2 h | pIC50 [7]: 7.89 | pIC50 [2]: 9.70 | pIC50 [8]: 9.10
Compound: CC(C)C[C@H](N[C@@H](c1ccc(-c2ccc(S(C)(=O)=O)cc2)cc1)C(F)(F)F)C(=O)NCC#N

remaining at 2 h, 20 µM [10]: > 99% | CL/F [11]: 0.366 L/h/kg | pIC50 [1]: 7.22 | pIC50 [12]: 5.82 | half-life [13]: 6 h | pIC50 [14]: 9.70 | CL/F [15]: 0.0078 L/h/kg | pIC50 [16]: < 5.00 | bioavailability [17]: 6% | half-life [18]: 57 h | bioavailability [19]: 8% | MIC [20]: 1 µM (≈ 0.526 µg/mL) | half-life [21]: 18 h | pIC50 [7]: 7.64 | pIC50 [22]: 5.98 | pIC50 [23]: 7.35 | pIC50 [24]: 6.10 | pIC50 [25]: 5.31 | pIC50 [2]: 9.70 | CL/F [26]: 0.12 L/h/kg | Vdss [27]: 1.1 L/kg | Vdss [28]: 1.6 L/kg | remaining at 2 h, 20 µM [29]: > 99% | pIC50 [30]: < 5.00 | pIC50 [3]: 5.99 | pIC50 [4]: 5.52 | pIC50 [31]: < 5.00 | pIC50 [8]: 9.00 | pIC50 [32]: 6.12 | bioavailability [33]: 7% | remaining at 2 h, 20 µM [34]: 98% | Vdss [35]: 0.6 L/kg
Compound: CC(C)(F)C[C@H](N[C@@H](c1ccc(-c2ccc(S(C)(=O)=O)cc2)cc1)C(F)(F)F)C(=O)NC1(C#N)CC1 [ODANACATIB]
